Screening results deposited in PubChem by Sanford-Burnham Center for Chemical Genomics.
Compounds with a hit are over-represented: about 1.5% of the library has one in this group of screens.
HNF4A DNA FP: change in binding of human HNF4A to DNA, primary screen, biochemical, fluorescence polarization, FITC-DNA. 1 h. actives 0.3% (n = 360,000). activity change, % at 10 µM. AID 1224865, 2016. Hepatocyte nuclear factor 4-alpha (Homo sapiens), P41235; in the data active means activity change above about 30%, passing the limit was not always enough
CSN inh: inhibitors of CSN-mediated cullin deneddylation, primary screen, biochemical, fluorescence polarization, uHTS. Purified CSN, SCF-Nedd8-OG deneddylation. AID 651999, 2013. actives 0.38% (n = 360,000). COP9 signalosome complex subunit 5 (Homo sapiens), Q92905. inhibition, % at 12.5 µM;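 active means pattern-corrected inhibition above about 35%, with an unprinted fluorescence ratio check between 0.5 and 1.5, limit read from the data, passing the limit was not always enough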;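 further: 0% = enzyme with substrate and 100% = substrate without enzyme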
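Material: purified human Csn5 enzyme expressed in HEK293T cells / Medium: Tris buffer pH 7.5, NaCl, DTT, Tween-20, trehalose, ovalbumin / Compound dosing: 12.5 µM single point / Schedule: 90 min incubation of compound, enzyme and substrate at room temperature / Signal: fluorescence polarization of the substrate / Control set: no-enzyme wells high, enzyme-with-substrate wells low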
aDG glyco act: activators of alpha-DG glycosylation, primary screen, uHTS, Pro5-aDG cells, AlphaScreen | actives 0.22% (n = 360,000) | alpha-DG glycosylation AlphaScreen (IIH6); 0% Pro5, 100% B10-LARGE cell signal | activation, % at 10 µM;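 active means activation of at least 8% versus controls, or a plate z-score of at least 8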;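 further: Pro5 are CHO cells carrying HIG-tagged alpha-DG that lacks glycosylation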
NR1D1 modulator: modulators of Rev-erb alpha DNA binding, primary screen, biochemical, FITC-DNA, fluorescence polarization, uHTS; activity, % at 10 µM; Rev-erbα–FITC-DNA binding, 90 min; Nuclear receptor subfamily 1 group D member 1 (Homo sapiens), P20393; actives 0.79% (n = 370,000);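 active means activity above about 14%, limit read from the data; passing the limit was not always enough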;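 further: 0% = DMSO wells with 35 nM protein and 100% = DMSO wells with 750 nM protein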
Target sequence (P20393 whole entry, looked up): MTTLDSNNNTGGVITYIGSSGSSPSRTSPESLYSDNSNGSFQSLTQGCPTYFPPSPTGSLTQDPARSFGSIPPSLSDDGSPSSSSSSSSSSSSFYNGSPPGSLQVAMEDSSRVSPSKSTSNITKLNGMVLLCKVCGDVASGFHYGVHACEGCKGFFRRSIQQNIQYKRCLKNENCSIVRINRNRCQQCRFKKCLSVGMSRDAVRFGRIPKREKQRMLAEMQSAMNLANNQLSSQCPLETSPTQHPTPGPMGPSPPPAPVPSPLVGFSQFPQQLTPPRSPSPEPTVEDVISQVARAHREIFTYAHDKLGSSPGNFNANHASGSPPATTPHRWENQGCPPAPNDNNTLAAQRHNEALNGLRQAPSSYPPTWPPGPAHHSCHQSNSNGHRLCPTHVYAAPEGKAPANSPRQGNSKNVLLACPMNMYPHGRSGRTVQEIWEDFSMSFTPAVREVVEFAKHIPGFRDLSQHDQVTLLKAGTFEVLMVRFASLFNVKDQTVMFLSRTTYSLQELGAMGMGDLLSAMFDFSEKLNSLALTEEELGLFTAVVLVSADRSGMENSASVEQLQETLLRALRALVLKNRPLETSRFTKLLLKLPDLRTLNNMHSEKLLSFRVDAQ
NR1D1 mod conf: modulators of Rev-erb alpha DNA binding, confirmation, biochemical, FITC-DNA, fluorescence polarization, single point; 90 min; shares compounds with NR1D1 modulator; actives 61% (n = 3,000); activation, % at 25 µM;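 active means activation at or above a set limit, or at least 3 SD above the negative control mean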;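 further: 0% = 35 nM protein with DMSO and 100% = 750 nM protein high control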
RORg DNA counter: modulation of RORgamma DNA binding, dose response, counter-screen for Rev-erb alpha modulator project, biochemical, fluorescence polarization, FITC-DNA; shares compounds with NR1D1 modulator; purified RORgamma protein-FITC-DNA binding; IC50, µM; actives 8% (n = 910);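 active means Compounds whose fitted half-maximal concentration for disrupting protein-DNA binding is below 10 micromolar; the record names Rev-erb in its text, so the target is in doubt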
Starred values were filed as active, the others as inactive; i = inactive; . = no result shown; + = active, no number.

SMILES	HNF4A DNA FP	CSN inh	aDG glyco act	NR1D1 modulator	NR1D1 mod conf	others
COc1ccc(C(C)=O)cc1CSc1nc2ccccc2c(=O)n1-c1ccccc1	0	4	1	36*	36*	RORg DNA counter=>40
CCN(C[C@H]1[C@@H](c2ccc(C3=CCCC3)cc2)[C@H](CO)N1Cc1ccccn1)S(=O)(=O)c1ccccc1[N+](=O)[O-]	.	.	.	4	.
Cc1nc(SCc2nc3ccc(C(=O)c4ccccc4)cc3[nH]2)c2oc3ccccc3c2n1	0	29	0	63*	76*
COC(=O)C1CN(Cc2ccc(OC)cc2)CCS(=O)(=O)N1Cc1ccc(C(F)(F)F)cc1 (stereo not drawn)	.	.	.	8	.
CCCC1CCC2(CC1)CCC2OC(=O)Nc1ccc(F)cc1 (stereo not drawn)	.	.	.	4	.
C#CCN1CC(N(C)CCOC(=O)c2ccc(OC)c(OC)c2)CS1(=O)=O (stereo not drawn)	.	.	.	-2	.
COc1cc(OC)cc(-c2c(-c3cccs3)c3cc(-c4ccc(N(C)C)nc4)ccc3n2C)c1	-2	-1	-1	24*	1
COc1ccc(C=C(C#N)C(=O)c2ccccc2)cc1	3	2	0	-4	.
Cc1ccc(O)c(N=Nc2nccs2)c1	0	-4	0	20*	7
COc1cccc(-n2nnc3c(=O)n(CC(=O)Nc4ccccc4C)cnc32)c1	0	8	0	23*	5
CCOC(=O)C1=C(Nc2ccc(Br)cc2)CC(C)(O)C(C(=O)OCC)C1c1ccccc1 (stereo not drawn)	-2	2	1	28*	10
CCOC(=O)c1ccc(N(CC(C)O)CC(C)O)cc1 (stereo not drawn)	.	.	.	-8	.
N#Cc1ccccc1Cn1c(=O)n(Cc2ccc(C(=O)NCc3ccco3)cc2)c(=O)c2sccc21	-4	-2	0	.	.
COc1ccc(-c2nc3ccc(Br)cn3c2Cc2ccccc2C(F)(F)F)cc1OC	8	-3	0	16*	7
CC(=O)c1sc(NC(=O)CCCOc2ccc(Cl)cc2)nc1C	24	5	0	15*	12
CC(=O)OCC1OC(n2c(-c3ccc(Cl)cc3)ccc(C#N)c2=S)C(OC(C)=O)C(OC(C)=O)C1OC(C)=O (stereo not drawn)	21	12	0	55*	41*	RORg DNA counter=>40
COc1ccc2c(c1)oc(=O)c1c3ccccc3[nH]c21	-6	8	1	75*	62*	RORg DNA counter=>40
COc1ccc(-c2nsc3c(N4CCN(S(=O)(=O)c5ccccc5F)CC4)ncnc23)cc1	-2	0	0	32*	13
N#Cc1nc(-c2ccc(OCc3ccc(Cl)cc3)cc2)oc1N1CCOCC1	-5	5	0	38*	-3
O=C(Nc1cc([N+](=O)[O-])ccc1O)NC1CCS(=O)(=O)C1 (stereo not drawn)	1	-2	0	16*	15*
COC(=O)[C@]12C[C@H](CC(=O)NCc3ccc(C)o3)C(=O)N(CCc3ccc(OC)c(OC)c3)C1=C[C@H](C(C)C)O[C@@H]2C1CC1	.	.	.	1	.
COc1ccc(-c2cc(C(=O)Nc3ccc(Br)cc3)no2)cc1	3	5	0	35*	-1
O=C(CN(CCc1ccccc1)S(=O)(=O)c1ccc(F)cc1)N1CCOCC1	.	.	.	-2	.
O[C@H](COc1ccc(OC(F)(F)F)cc1)CN1CCC(C(O)(c2ccccc2)c2ccccc2)CC1	.	.	.	4	.
CN(C)C=Nc1ccc(Cn2cnc3nc4ccc(Cl)cc4cc3c2=O)cc1	.	.	.	0	.
SMILES	HNF4A DNA FP	CSN inh	aDG glyco act	NR1D1 modulator	NR1D1 mod conf	others
C=CCN1[C@H](C)COc2cccc(N3CCCC3)c2S1(=O)=O	.	.	.	-2	.
Cc1nc(NC(=O)C2CC2)sc1C(=O)Nc1ccc(Br)cc1	-1	-2	0	38*	27*
Cc1ccc2[nH]cc(S(=O)(=O)c3ccc(F)cc3)c(=O)c2c1	2	4	0	3	.
CCOC(=O)c1sc(NC(=O)CN2C(=O)NC3(CCC(C)CC3)C2=O)c(C(=O)OCC)c1C (stereo not drawn)	-1	1	0	36*	20*
CCN(CC)CCN1C(=O)C(=O)/C(=C(/O)c2ccc(OC(C)C)cc2)C1c1cccs1 (stereo not drawn)	-3	-2	0	41*	27*
COc1ccc(C(=O)c2c(-c3ccc(OC)cc3)oc3ccc(-c4ccc(OC)nc4)cc23)cc1	0	-4	0	17*	2
O=C(Nc1ccc2c(c1)C(=O)NC2=O)c1cc(Cl)ccc1Cl	-2	0	0	144*	121*	RORg DNA counter=>40
O=S1(=O)c2ccc(N3CCSCC3)cc2Oc2ccccc2CN1Cc1cn(Cc2cccc(C(F)(F)F)c2)nn1	.	.	.	18*	10
COc1cc(SC)ccc1C(=O)Nc1ccc(S(=O)(=O)N2CCCC2)cc1	0	4	0	57*	30*
COC(=O)[C@]12C[C@H](CC(=O)N3CCC(c4ccccc4)CC3)C(=O)N(CCc3ccc(OC)c(OC)c3)C1=C[C@H](C(C)C)O[C@@H]2C1CC1	.	.	.	0	.
CC(=O)N1CCc2c1cccc2S(=O)(=O)NC(CC(C)C)C(=O)Nc1ccccc1C (stereo not drawn)	.	.	.	1	.
CC(C)(S)C(=O)N[C@@H](CS)C(=O)O	.	.	.	8	.
O=c1[nH]c(CSc2ncnc3sc(-c4ccccc4)cc23)nc2ccccc12	12	10	0	39*	4
CSCCC(NC(=O)C(Cc1c[nH]c2ccccc12)NC(=O)CCNC(=O)OC(C)(C)C)C(=O)NC(CC(=O)O)C(=O)NC(Cc1ccccc1)C(N)=O (stereo not drawn)	.	.	.	-6	.
c1nc(NCC2CCCCO2)c2cc(-c3ccc4c(c3)OCO4)ccc2n1 (stereo not drawn)	.	.	.	-3	.
CCc1ccccc1NC(=O)c1nnn(CC(=O)Nc2cccc(C)c2)c1N	0	0	0	4	.
O=C(O)c1ccc(/C=C2\SC(=S)N(NC(=O)c3ccccc3)C2=O)cc1	1	-6	0	3	.
CCOC(=O)c1c(NC(=O)CN2C(=O)NC3(CCCCCC3)C2=O)sc(C)c1-c1ccc(C)cc1	0	-7	1	25*	17*
CC(=O)Nc1nc(C)c(Oc2ccccc2)c(=O)[nH]1	1	-5	0	-1	.
COc1ccc(-c2c(C)sc(NC(=O)c3ccnn3C)c2C#N)cc1	-2	-2	1	47*	27*
COc1ccc(C)cc1NC(=O)c1cc2c(=O)n3ccccc3nc2n1C	-1	1	0	23*	55*	RORg DNA counter=>40
